ChEMBL document CHEMBL5357040, “Synthesis and migrastatic activity of cytochalasin analogues lacking a macrocyclic moiety” (RSC Med Chem, 2024)
The source made the active and inactive calls. The rule behind the calls is not given here.

What was measured:
[1] = Inhibition of actin (unknown origin) polymerization at 10 uM by spectrophotometer analysis; conditions: Homo sapiens
Outline: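 Pyrene-labelled actin (0.4 mg mL⁻¹) in G-buffer with compound at 10 μM or DMSO control; polymerization started with 10× actin polymerization buffer. Fluorescence (ex 360 nm, em 420 nm) followed over time until plateau.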

BLM = experiment: Migrastatic activity against human BLM cells assessed as decrease in cell migration at 10 uM incubated for 24 hrs by spheroid invasion assay; assay type: functional, cell-based
Outline: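 BLM spheroids formed over 2 days, embedded singly in 1.5 mg mL⁻¹ rat-tail type I collagen (1× DMEM, 1% FBS), polymerized at 37 °C, overlaid with medium; 10 μM treatment. Imaged at 0 and 24 h; invasiveness as spheroid area increase. Three independent experiments, ≥8 spheroids each; one-way ANOVA.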

HT-1080 [2] = experiment: Inhibition of actin in human HT-1080 cells assessed as effect on actin cytoskeleton at 10 uM incubated for 2 mins by fluorescence microscopic analysis; assay type: cell-based
Outline: (§1)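 HT1080 cells on glass-bottom plates stained with SPY650-FastAct; untreated cells imaged every 20 s for 15 min, then compound (10 or 50 μM) added to same well and recorded 15 min at 20 s/frame by fluorescence time-lapse; actin cytoskeleton and morphology assessed from video.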

HT-1080 [3] = experiment: Effect on cell morphology in human HT-1080 cells at 50 uM incubated for 5 mins by fluorescence microscopic analysis; assay type: functional, cell-based; outline: as §1
HT-1080 [4] = experiment: Inhibition of actin in human HT-1080 cells assessed as effect on actin cytoskeleton at 10 uM incubated for 5 mins by fluorescence microscopic analysis; assay type: cell-based; outline: as §1

SMILES	inhibition [1]	Activity (BLM)	inhibition (HT-1080 [2])	Activity (HT-1080 [3])	inhibition (HT-1080 [4])
COC(=O)[C@@]12C(=O)N[C@@H](Cc3ccccc3)[C@@H]1[C@H](C)[C@@](C)(Cl)[C@H](O)[C@@H]2CCOCCc1ccccc1	Active	–	–	–	–
CC1=C[C@H](CCOCCc2ccccc2)[C@]2(CO)C(=O)N[C@@H](Cc3ccccc3)[C@@H]2[C@@H]1C	Active	Active	–	–	–
COC(=O)[C@@]12C(=O)N[C@@H](Cc3ccccc3)[C@@H]1[C@H](C)C(C)=C[C@@H]2CCCOCc1ccccc1	Active	Active	–	–	–
C=C1[C@@H](C)[C@H]2[C@H](Cc3ccccc3)NC(=O)[C@]23OC(=O)/C=C/[C@H](O)CCC[C@@H](C)C/C=C/[C@H]3[C@@H]1O	–	inactive	Active	–	–
C=C1[C@@H](C)[C@H]2[C@H](Cc3ccccc3)NC(=O)[C@]23[C@H](OC(C)=O)/C=C/[C@@](C)(O)C(=O)[C@@H](C)C/C=C/[C@H]3[C@@H]1O	–	inactive	Active	–	–
C=C1[C@@H](C)[C@H]2[C@H](Cc3ccccc3)NC(=O)[C@@]2(C(=O)OC)[C@@H](CCOCCc2ccccc2)[C@@H]1O	Active	Active	inactive	Active	Active
